Assay results gathered from unrelated publications.
Protocols differ between the studies behind these lines.
CA2: Carbonic anhydrase 2 (CA2, Homo sapiens, UniProt P00918)
Neuronal acetylcholine receptor; alpha9/alpha10: Neuronal acetylcholine receptor; alpha9/alpha10 (Homo sapiens, UniProt Q9GZZ6+Q9UGM1)

| SMILES | target | read-out | action | technique | notes | endpoint | result |
| --- | --- | --- | --- | --- | --- | --- | --- |
| COc1ccc(S(=O)(=O)Oc2cccc(C=NNC(=O)c3ccc(F)cc3)c2)cc1 | CA2 | enzyme activity | inhibitor | absorbance |  | IC50 | 0.139 µM |
| CNC(=O)c1ccc(-c2cnn3ccc(C(=O)N(C)c4ccc(Cl)c(C(=O)OC)c4)cc23)cc1 | Receptor tyrosine-protein kinase erbB-2 (ERBB2, Homo sapiens, UniProt P04626) | enzyme activity | inhibitor |  |  | IC50 | > 30 µM |
| COc1ccc2c3c([nH]c2c1)CCN(C)CC3 | Neuronal acetylcholine receptor; alpha9/alpha10 | ion current | antagonist | two-electrode voltage clamp | oocytes | IC50 | 3 µM |
| COc1ccc(S(=O)(=O)Oc2ccccc2C=NNC(=O)c2ccc(F)cc2)cc1 | CA2 | enzyme activity | inhibitor | absorbance |  | IC50 | 0.156 µM |
| CC[N+]1(CC)CCN(c2ccc(NC(=O)c3cccc(C)n3)cc2)CC1 | Neuronal acetylcholine receptor; alpha9/alpha10 | ion current | agonist | two-electrode voltage clamp | oocytes | EC50 | 0.83 µM |
| COC(=O)c1cc(N(C)C(=O)c2ccn3ncc(-c4ccc(C(=O)O)cc4)c3c2)ccc1Cl | cAMP-dependent protein kinase catalytic subunit alpha (PRKACA, Homo sapiens, UniProt P17612) | enzyme activity | inhibitor |  |  | IC50 | > 30 µM |
| CCCNC(=O)c1ccc(N2CC[N+](CC)(CC)CC2)cc1 | Neuronal acetylcholine receptor; alpha9/alpha10 | ion current | agonist | two-electrode voltage clamp | oocytes | EC50 | 11 µM |
| COc1ccc(S(=O)(=O)Oc2ccc(C=NNC(=O)c3ccc(F)cc3)cc2)cc1 | CA2 | enzyme activity | inhibitor | absorbance |  | IC50 | 0.0974 µM |
| CNC(=O)c1ccc(-c2cnn3ccc(C(=O)N(C)c4ccc(Cl)c(C(=O)O)c4)cc23)cc1 | STE20-like serine/threonine-protein kinase (SLK, Homo sapiens, UniProt Q9H2G2) | enzyme activity | inhibitor |  |  | IC50 | > 30 µM |
| COc1ccc2[nH]c3c(c2c1)CCN(C)CC3 | Neuronal acetylcholine receptor; alpha9/alpha10 | ion current | antagonist | two-electrode voltage clamp | oocytes | IC50 | 3.2 µM |
